{"source": "paper PMC2223364", "about": "(The Journal of General Physiology, 1999)", "key": {"[1]": {"test_system": "maxi-KCa channel (external ChTX site)", "experiment": "Slow block by external charybdotoxin in absence and presence of internal DTX-I", "format": "biochemical, rat"}, "[2]": {"molecular_target": "rat muscle maxi-KCa channel (large conductance Ca^2+-activated K^+ channel), intracellular site", "experiment": "Single-channel substate kinetics of one Kunitz inhibitor", "format": "biochemical", "procedure,_shortened": "(§1)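 Single rat skeletal muscle maxi-KCa channels were taken from plasma membrane vesicles and fused into planar bilayers of 80% POPE/20% POPC. Recordings used symmetrical 50 mM KCl and 10 mM MOPS-KOH, pH 7.4. Internal CaCl2 was 200 μM, raised to 500 μM in some experiments to keep open probability >0.9. Holding was +30 mV at 20–23°C, with Ag/AgCl electrodes and agar-KCl bridges.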"}, "[3]": {"molecular_target": "rat muscle maxi-KCa channel (large conductance Ca^2+-activated K^+ channel), intracellular site", "experiment": "Ligand interaction of BPTI and DTX-I on single maxi-KCa channels, planar bilayer", "format": "biochemical", "procedure,_shortened": "as §1"}, "[4]": {"molecular_target": "rat muscle maxi-KCa channel, intracellular sites (Rattus norvegicus, UniProt Q62976)", "sequence (Q62976 whole entry)": "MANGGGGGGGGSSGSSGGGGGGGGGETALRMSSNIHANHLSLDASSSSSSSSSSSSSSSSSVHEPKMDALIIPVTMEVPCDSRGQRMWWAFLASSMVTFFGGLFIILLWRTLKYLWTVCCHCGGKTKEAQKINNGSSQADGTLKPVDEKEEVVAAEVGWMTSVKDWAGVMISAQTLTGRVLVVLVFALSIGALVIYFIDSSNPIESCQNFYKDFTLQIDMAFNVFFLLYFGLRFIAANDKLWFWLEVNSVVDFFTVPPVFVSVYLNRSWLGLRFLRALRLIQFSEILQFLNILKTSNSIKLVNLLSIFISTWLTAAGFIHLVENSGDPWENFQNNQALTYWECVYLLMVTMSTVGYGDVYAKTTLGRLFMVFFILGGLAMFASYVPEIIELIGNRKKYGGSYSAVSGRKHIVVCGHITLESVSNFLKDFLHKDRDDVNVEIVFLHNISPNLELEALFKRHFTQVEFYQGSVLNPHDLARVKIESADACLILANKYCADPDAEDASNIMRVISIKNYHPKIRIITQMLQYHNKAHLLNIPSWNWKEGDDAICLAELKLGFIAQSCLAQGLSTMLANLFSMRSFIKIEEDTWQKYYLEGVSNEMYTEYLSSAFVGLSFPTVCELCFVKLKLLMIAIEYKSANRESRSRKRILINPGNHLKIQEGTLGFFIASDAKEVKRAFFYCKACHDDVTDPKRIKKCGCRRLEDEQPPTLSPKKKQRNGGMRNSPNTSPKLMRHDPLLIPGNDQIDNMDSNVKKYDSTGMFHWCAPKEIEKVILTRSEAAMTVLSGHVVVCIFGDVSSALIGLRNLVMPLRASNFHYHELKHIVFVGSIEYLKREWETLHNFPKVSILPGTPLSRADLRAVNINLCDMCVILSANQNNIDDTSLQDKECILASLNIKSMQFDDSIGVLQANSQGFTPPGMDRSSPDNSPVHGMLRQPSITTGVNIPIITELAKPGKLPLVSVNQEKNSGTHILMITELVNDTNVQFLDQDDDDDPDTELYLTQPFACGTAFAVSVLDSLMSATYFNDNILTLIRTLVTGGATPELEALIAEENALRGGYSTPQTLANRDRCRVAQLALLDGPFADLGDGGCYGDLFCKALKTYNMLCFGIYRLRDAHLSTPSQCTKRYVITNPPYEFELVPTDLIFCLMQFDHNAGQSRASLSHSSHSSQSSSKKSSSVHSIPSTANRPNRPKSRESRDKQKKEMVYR", "experiment": "Ligand interaction of BP and DTX-I on single maxi-KCa channels, planar bilayer", "format": "biochemical", "procedure,_shortened": "as §1"}, "[5]": {"molecular_target": "rat muscle maxi-KCa channel, internal pore (Rattus norvegicus, UniProt Q62976)", "sequence (Q62976 whole entry)": "as above", "experiment": "Single-channel block by ball peptide homologue", "format": "biochemical", "conditions": "for Kd: BP alone, +30 mV, 50 mM KCl, pH 7.4", "procedure,_shortened": "as §1"}, "[6]": {"test_system": "maxi-KCa channel (external TEA site)", "experiment": "Fast block by external TEA in absence and presence of internal DTX-I", "format": "biochemical, rat", "conditions": "460 nM DTX-I; P = 0.1", "procedure,_shortened": "as §1"}, "[7]": {"test_system": "maxi-KCa channels", "conditions": "cited from earlier work"}, "[8]": {"test_system": "cyclic nucleotide–gated channels", "conditions": "ref Kramer et al., 1994; cited from earlier work"}, "[9]": {"test_system": "serine proteinases (chymotrypsin/trypsin family)", "conditions": "BPTI and related Kunitz molecules; ref Dufton, 1985; Capasso et al., 1997; cited from earlier work"}, "[10]": {"conditions": "read-out: Kd (studied alone), abstract, one-site binding kinetics, unoccupied channel"}}, "note": "Values joined by “and” are separate entries in the source; they are usually repeats but may differ in a detail not shown here. Identical values can stand only once. Like-named read-outs stand apart in the source and are kept apart here. Ends that are not written are not given here.", "data": [{"compound": "charybdotoxin [ChTX]", "values": [{"measurement": "binding interaction of external ChTX with internal DTX-I", "setting": "[1]; 460 nM internal DTX-I", "result": "no detectable binding interaction"}, {"measurement": "koff of ChTX, presence of DTX-I", "setting": "[1]; 460 nM internal DTX-I, +30 mV", "result": "0.0350 ± 0.0003", "unit": "s⁻¹"}, {"measurement": "kon of ChTX, presence of DTX-I", "setting": "[1]; 460 nM internal DTX-I, +30 mV", "result": "2.89 ± 0.51 × 10^7 s^−1M^−1"}, {"measurement": "koff of ChTX, absence of DTX-I", "setting": "[1]; external ChTX (10 nM), +30 mV", "result": "0.0369 ± 0.0004", "unit": "s⁻¹"}, {"measurement": "kon of ChTX, absence of DTX-I", "setting": "[1]; external ChTX (10 nM), +30 mV", "result": "2.77 ± 0.42 × 10^7 s^−1M^−1"}, {"measurement": "Kd", "setting": "[1]; read-out: Kd of ChTX (koff/kon), absence of DTX-I, external ChTX (10 nM), +30 mV", "result": "0.00133 ± 0.0002", "unit": "µM"}]}, {"compound": "dendrotoxin I (QPLRKLCILHRNPGRCYQKIPAFYYNQKKKQCEGFTWSGCGGNSNRFKTIEECRRTCIRK; ends and bridges not checked; cysteine pairing not given here; UniProt P00979 1-60, looked up) [DTX-I]", "values": [{"measurement": "Kd", "setting": "[2]; [10]", "result": 0.0165, "unit": "µM"}, {"measurement": "Kd", "setting": "[2]; read-out: equilibrium dissociation constant J1 = j−1/4j1 (DTX-I from SDTX), DTX-I, unoccupied channel, +30 mV, 50 mM KCl, pH 7.4", "result": 0.0165, "unit": "µM"}, {"measurement": "Kd", "setting": "[3]; read-out: equilibrium dissociation constant J2, DTX-I binding to BPTI-occupied channel, from slope of τBURST vs [BPTI], Eq. 7, 460 nM DTX-I, +30 mV, 50 mM KCl, pH 7.4", "result": 0.178, "unit": "µM"}, {"measurement": "Kd", "setting": "[4]; read-out: equilibrium dissociation constant J3 (DTX-I from BBP/DTX), DTX-I binding to BP-blocked state, from τBP, Eq. 19, +30 mV, 50 mM KCl, pH 7.4", "result": 0.139, "unit": "µM"}]}, {"compound": "CC[N+](CC)(CC)CC", "note": "[TEA, tetraethylammonium]", "values": [{"measurement": "effect of internal TEA on BP association", "setting": "[5]; data not shown", "result": "decreases the association rate of BP homologue in a competitive fashion"}, {"measurement": "binding interaction of external TEA with internal DTX-I", "setting": "[6]", "result": "no detectable binding interaction"}, {"measurement": "effect of BPTI or DTX-I on blocking affinity of internal blocker", "setting": "[7]; Ba^2+ with BPTI, internal TEA with DTX-I, ref Lucchesi and Moczydlowski, 1991", "result": "not significantly affected"}, {"measurement": "inhibition of ball peptide block by TEA", "setting": "[7]; ref Toro et al., 1992", "result": "inhibits ball peptide block of the maxi-KCa channel in a strictly competitive fashion"}]}, {"compound": "MAAVAVLYVLGKKRQHRKKQ [BP]", "values": [{"measurement": "Kd", "setting": "[5]; equilibrium dissociation constant B1 = b−1/b1 (BP from BBP), unoccupied channel, kinetic ratio", "result": 0.00716, "unit": "µM"}, {"measurement": "Kd", "setting": "[5]; equilibrium dissociation constant B1 from PU vs [BP] (Eq. 15), 4.5–6.5 h data pooled from three to seven single channels", "result": 0.00885, "unit": "µM"}, {"measurement": "kon", "setting": "[5]; pH 7.4, read-out: bimolecular association rate constant b1 (BP to U)", "result": "8.17e+07", "unit": "M⁻¹ s⁻¹"}, {"measurement": "koff", "setting": "[5]; pH 7.4, read-out: dissociation rate constant b−1 (BP from BBP)", "result": 0.585, "unit": "s⁻¹"}, {"measurement": "Kd", "setting": "[4]", "result": 0.057, "unit": "µM"}, {"measurement": "kon", "setting": "[4]; pH 7.4, read-out: association rate constant b2 (BP to SDTX)", "result": "1.85e+06", "unit": "M⁻¹ s⁻¹"}, {"measurement": "koff", "setting": "[4]; read-out: dissociation rate constant b−2 (BP from BBP/DTX)", "result": 0.105, "unit": "s⁻¹"}]}, {"compound": "Shaker ball peptide: 20-residue NH2 terminus of the Shaker K^+ channel of Drosophila that mediates rapid inactivation (MAAVAVLYVLGKKRQHRKKQ)", "values": [{"measurement": "block of maxi-KCa channels", "setting": "[7]; ref Foster et al., 1992, Toro et al.", "result": "known to block maxi-KCa channels by a pore-occlusion mechanism"}, {"measurement": "block of cyclic nucleotide–gated channels", "setting": "[8]", "result": "blocks other types of ion channels"}]}, {"compound": "bovine pancreatic trypsin inhibitor [BPTI]", "values": [{"measurement": "probability of the channel residing in the fully open conductance state", "setting": "[2]; 8 μM internal BPTI (1.0 at 0 μM), +30 mV", "result": "~0.15"}, {"measurement": "mean lifetime of BPTI-induced substate (τS)", "setting": "[2]; BPTI alone, internal, 1-8 μM, +30 mV, symmetrical 50 mM KCl, 10 mM MOPS-KOH pH 7.4, 200 μM internal Ca2+, 20–23°C, mean of four τS means, single-exponential", "result": "~0.41 s and 0.411 ± 0.022 s"}, {"measurement": "apparent association rate constant 4k1", "setting": "[2]; BPTI alone, internal, fit of τU to Eq. 2, +30 mV, 50 mM KCl, pH 7.4", "result": "1.63 ± 0.07 × 10^6 s^−1M^−1"}, {"measurement": "dissociation rate constant k−1", "setting": "[2]; BPTI alone, internal, from τS (Eq. 1), ±SEM, +30 mV, 50 mM KCl, pH 7.4", "result": "2.43 ± 0.13", "unit": "s⁻¹"}, {"measurement": "equilibrium dissociation constant K1 (kinetic ratio k−1/4k1)", "setting": "[2]; BPTI, unoccupied channel, +30 mV, 50 mM KCl, pH 7.4", "result": "1.49 ± 0.10 µM and 1.49 µM"}, {"measurement": "Hill coefficient n", "setting": "[2]; fit of PU vs [BPTI]", "result": 1.0}, {"measurement": "substate current level", "setting": "[2]; ligand alone, internal, +30 mV", "result": "~27 % of unitary current"}, {"measurement": "Kd", "setting": "[2]; [10]", "result": 1.49, "unit": "µM"}, {"measurement": "binding kinetics when studied alone", "setting": "[2]; words", "result": "one-site binding kinetics"}, {"measurement": "relief of the DTX substate", "setting": "[3]; 8 μM BPTI, 460 nM DTX-I", "result": "~30", "unit": "%"}, {"measurement": "slope of τBURST vs [BPTI]", "setting": "[3]; BPTI titration at 460 nM DTX-I, measured", "result": 3.25, "unit": "s/µM"}, {"measurement": "KApp for relief of normalized DTX-substate probability, best fit to Eq. 10", "setting": "[3]; BPTI titration, 460 nM DTX-I", "result": "17.8 µM and 17.8 ± 1.7 µM"}, {"measurement": "decrease of BPTI affinity when DTX-I is bound (K2/K1)", "setting": "[3]; DTX-occupied vs unoccupied channel", "result": "11.7 fold and 11.7 ± 2.1 fold and ~11 fold"}, {"measurement": "increase in mean τS-DTX", "setting": "[3]; over 0–8 μM BPTI at 460 nM DTX-I", "result": 47, "unit": "%"}, {"measurement": "Kd", "setting": "[3]; read-out: Kd of BPTI when DTX-I is bound, abstract, DTX-occupied channel", "result": 17.5, "unit": "µM"}, {"measurement": "inhibition of chymotrypsin/trypsin family serine proteinases", "setting": "[9]", "result": "potent inhibitors"}]}]}
